{"data": "Assay results of several laboratories", "target": "Peripheral plasma membrane protein CASK (CASK, Homo sapiens, UniProt O14936)", "Residues used in one study (O14936 1-926)": "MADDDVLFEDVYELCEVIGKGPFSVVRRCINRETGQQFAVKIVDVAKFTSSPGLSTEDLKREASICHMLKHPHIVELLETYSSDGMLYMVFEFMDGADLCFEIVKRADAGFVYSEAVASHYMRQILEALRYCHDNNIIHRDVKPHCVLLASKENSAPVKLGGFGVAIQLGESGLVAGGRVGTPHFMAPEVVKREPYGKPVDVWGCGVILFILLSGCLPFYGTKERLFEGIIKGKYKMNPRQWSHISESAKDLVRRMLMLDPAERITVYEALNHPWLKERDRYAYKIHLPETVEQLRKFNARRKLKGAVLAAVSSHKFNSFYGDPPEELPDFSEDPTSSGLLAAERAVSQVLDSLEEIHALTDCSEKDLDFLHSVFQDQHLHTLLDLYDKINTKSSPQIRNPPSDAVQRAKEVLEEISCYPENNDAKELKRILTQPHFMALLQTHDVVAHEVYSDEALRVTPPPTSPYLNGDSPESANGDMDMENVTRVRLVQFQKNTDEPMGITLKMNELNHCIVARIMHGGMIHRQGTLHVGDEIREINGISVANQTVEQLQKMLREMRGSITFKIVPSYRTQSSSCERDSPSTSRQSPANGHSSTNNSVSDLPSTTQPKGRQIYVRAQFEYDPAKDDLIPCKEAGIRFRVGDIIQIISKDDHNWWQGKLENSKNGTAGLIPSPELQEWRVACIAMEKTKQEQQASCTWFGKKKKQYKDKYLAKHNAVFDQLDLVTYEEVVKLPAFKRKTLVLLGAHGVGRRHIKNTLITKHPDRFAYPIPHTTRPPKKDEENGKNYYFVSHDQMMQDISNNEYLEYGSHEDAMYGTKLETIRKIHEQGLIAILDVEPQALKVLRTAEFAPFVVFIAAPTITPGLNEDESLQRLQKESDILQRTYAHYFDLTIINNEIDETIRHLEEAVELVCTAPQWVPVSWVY", "note": "Each line is one published result; the experiments were not run side by side."}
{"Structure (SMILES)": "Cc1cnc(Nc2ccc(C(=O)N3CCC(N4CCCC4)CC3)cc2)nc1-c1cc2ccccc2s1", "assay": "binding, competition with immobilised ligand", "setting": "1 µM", "remaining binding": "100%"}
{"Structure (SMILES)": "O=C(NCC1CCOCC1)c1n[nH]cc1NC(=O)c1c(F)cccc1F", "assay": "binding, competition with immobilised ligand", "setting": "1 µM", "remaining binding": "61%"}
{"Structure (SMILES)": "CCCCN(CCCC)C(=O)CN1C[C@@H](c2cc(OC)c3c(c2)OCO3)[C@H](C(=O)O)[C@H]1CC(C)(C)CCC", "assay": "cell-free assay, competition with immobilised ligand", "setting": "1 µM", "remaining binding": "90.5%"}
{"Structure (SMILES)": "O=C(NCCCN1CCOCC1)c1ccc(Nc2ncc(Cl)c(-c3ccc(Cl)s3)n2)cc1", "assay": "binding, competition with immobilised ligand", "setting": "1 µM", "remaining binding": "98%"}
{"Structure (SMILES)": "CN(C)c1ncc(F)c(-c2cnn3ncccc23)n1", "assay": "binding, competition with immobilised ligand", "setting": "1 µM", "remaining binding": "79%"}
{"Structure (SMILES)": "C[C@@H](c1ccc(-n2cnc3c(N)ncnc32)cc1)N1CCc2nn(C)c(Cc3ccccc3)c2C1=O", "assay": "binding, competition with immobilised ligand", "setting": "0.1 µM", "remaining binding": "80%"}
{"Structure (SMILES)": "FC(F)(F)Oc1cccc(-c2cnc3ccc(-c4ccncc4)nn23)c1", "assay": "cell-free assay, competition with immobilised ligand", "setting": "5 µM", "remaining binding": "50%"}
{"Structure (SMILES)": "N[C@H]1CCN(c2nccc(-c3cnn4ncccc34)n2)C1", "assay": "binding, competition with immobilised ligand", "setting": "1 µM", "remaining binding": "100%"}
{"Structure (SMILES)": "O=c1nc(-c2ccccn2)sc2ccccc12", "assay": "binding, competition with immobilised ligand", "setting": "1 µM", "remaining binding": "84%"}
{"Structure (SMILES)": "CNC(=O)[C@@H]1CC[C@@H](n2c(-c3ccc4cnccc4c3)nc3ccc(C(=O)NCc4cccc(C(N)=O)c4)cc32)C1", "assay": "binding, competition with immobilised ligand", "setting": "1 µM", "remaining binding": "82%"}
{"Structure (SMILES)": "O=C(O)[C@@H]1[C@@H](Cn2nnc3ccccc3c2=O)CC[C@H]1C(=O)c1ccc(OCCC2CCOCC2)cc1", "assay": "cell-free assay, competition with immobilised ligand", "setting": "1 µM", "remaining binding": "100%"}
{"Structure (SMILES)": "C[C@H]1CCN(c2nccc(-c3cnn4ncccc34)n2)C1", "assay": "binding", "setting": "1 µM", "remaining binding": "74%"}
{"Structure (SMILES)": "C=CC(=O)N1CCC(C(=O)NCC(=O)N2CCN(c3nc(-c4cnc(N)nc4C(F)F)nc(N4CCOCC4)n3)CC2)CC1", "assay": "binding, competition with immobilised ligand", "setting": "1 µM", "remaining binding": "69%"}
{"Structure (SMILES)": "Cc1nc(C2CCN(C(=O)c3ccc(OC(F)(F)F)cc3N)CC2)c2ncc(N3CCN(C)CC3)cc2n1", "assay": "cell-free assay, competition with immobilised ligand", "setting": "1 µM", "remaining binding": "87%"}
{"Structure (SMILES)": "F[C@@H]1CCN(c2nccc(-c3cnn4ncccc34)n2)C1", "assay": "binding", "setting": "1 µM", "remaining binding": "100%"}
{"Structure (SMILES)": "O=C(c1ccc(Nc2nccc(-c3cc4ccccc4s3)n2)cc1)N1CCC(N2CCCC2)CC1", "assay": "binding, competition with immobilised ligand", "setting": "1 µM", "remaining binding": "85%"}
{"Structure (SMILES)": "CN(c1nccc(-c2cnn3ncccc23)n1)C1CC1", "assay": "binding", "setting": "1 µM", "remaining binding": "100%"}
{"Structure (SMILES)": "Cn1nc(C(=O)NCc2ccc(C(=O)O)cc2)cc1-c1ccc2[nH]ccc2c1", "assay": "cell-free assay, competition with immobilised ligand", "setting": "0.1 µM", "remaining binding": "69%"}
{"Structure (SMILES)": "COc1cnc(Nc2cccc(S(N)(=O)=O)c2)nc1N1CCN(c2ccccc2)CC1", "assay": "binding, competition with immobilised ligand", "setting": "1 µM", "remaining binding": "95%"}
{"Structure (SMILES)": "CC1CCCN1c1nccc(-c2cnn3ncccc23)n1 (stereo not drawn)", "assay": "binding, competition with immobilised ligand", "setting": "1 µM", "remaining binding": "100%"}
{"Structure (SMILES)": "O=C(Nc1cccnn1)N1CCC(=Cc2cccc(Oc3ccc(C(F)(F)F)cn3)c2)CC1", "assay": "cell-free assay, competition with immobilised ligand", "setting": "1 µM", "remaining binding": "92%"}
